From ChEMBL document CHEMBL3085685, “In vitro and in vivo antileishmanial and trypanocidal studies of new N-benzene- and N-naphthalenesulfonamide derivatives” (J Med Chem, 2013)
Activity calls are given as the source filed them. The rule behind the calls is not given here.

Legend:
Leishmania infantum [1] = assay: Leishmanicidal activity against intracellular amastigote stage of Leishmania infantum MCAN/ES/96/BCN150 infected in mouse J774 cells assessed as reduction of parasite load after 48 hrs by resazurin dye-based fluorometric analysis; type: functional, organism-based
Procedure, shortened: (§1)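 J774 macrophages (5 × 10^4/well) infected with stationary promastigotes at 1:10, 24 h at 33 °C then 24 h at 37 °C, 5% CO2, and washed free of promastigotes. Then 2-fold serial dilutions in triplicate for 48 h at 37 °C. Cells lysed with RPMI with 0.048% HEPES and 0.006% SDS, transformed in Schneider's 3 days at 26 °C, resazurin 3 h, fluorescence 535/590 nm.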

[2] = Selectivity index, ratio of CC50 for mouse J774 cells to IC50 for extracellular promastigote stage of Leishmania amazonensis MHOM/Br/79/Maria; type: functional
[3] = Selectivity index, ratio of CC50 for mouse J774 cells to IC50 for extracellular promastigote stage of Leishmania guyanensis 141/93; type: functional
Leishmania infantum [4] = assay: Leishmanicidal activity against promastigote stage of Leishmania infantum MCAN/ES/96/BCN150 infected in BALB/c mouse assessed as reduction of parasite burden in liver at 5 mg/kg, ip qd administered for 5 days measured after 7 days by limiting dilution assay relative to untreated control; type: functional
Procedure, shortened: (§2)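 BALB/c mice infected intracardially under pentobarbital anaesthesia with 10^7 stationary L. infantum BCN150 promastigotes. From day 21 post-infection, dosed ip once daily for 5 days in 0.1 mL propylene glycol, with an untreated control group. Killed 7 days later; spleen and liver burdens by limiting dilution and expressed as % reduction versus controls.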

Leishmania infantum [5] = assay: Leishmanicidal activity against promastigote stage of Leishmania infantum MCAN/ES/96/BCN150 infected in BALB/c mouse assessed as reduction of parasite burden in spleen at 5 mg/kg, ip qd administered for 5 days measured after 7 days by limiting dilution assay relative to untreated control; type: functional; procedure, shortened: as §2
Leishmania amazonensis [6] = assay: Leishmanicidal activity against extracellular promastigote stage of Leishmania amazonensis MHOM/Br/79/Maria assessed as reduction of parasite load after 48 hrs by resazurin dye-based fluorometric analysis; type: functional, organism-based
Procedure, shortened: (§3)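 Log-phase promastigotes cultured in Schneider's medium with 20% heat-inactivated FBS at 26 °C, 2.5 × 10^5 per well. DMSO-dissolved compounds added as 2-fold serial dilutions, final DMSO ≤0.2% (v/v), 48 h at 26 °C. Growth read by 2.5 mM resazurin stock, fluorescence 535/590 nm. Triplicate; IC50 by probit analysis.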

Trypanosoma cruzi [7] = assay: Trypanocidal activity against bloodstream trypomastigote stage of Trypanosoma cruzi Y infected in BALB/c mouse assessed as reduction of parasitemia at 10 mg/kg/day, ip qd administered for 5 days measured on day 10 post-infection by microscopic analysis relative to control; type: functional; design: scale not given: the % may be the effect or the level left; conditions: route intraperitoneal
Procedure, shortened: (§4)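 Female BALB/c mice (20–24 g) infected ip with 10^4 Y-strain bloodstream trypomastigotes; only parasitemic animals used. Compounds dissolved in DMSO, freshly diluted in propylene glycol, given ip at 10 mg/kg/day for 5 days from 5 dpi, with an untreated group. Parasitemia counted by Pizzi–Brener in 5 μL tail blood at 5, 8, 10 dpi; mortality checked daily to 30 dpi.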

Trypanosoma cruzi [8] = assay: Trypanocidal activity against extracellular epimastigote stage of Trypanosoma cruzi CL-B5 assessed as reduction of parasite load after 72 hrs by CPRG-based colorimetric analysis
[9] = Cytotoxicity against mouse NCTC-929 cells assessed as reduction of cell viability after 24 hrs by resazurin dye-based […]
Procedure, shortened: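 NCTC clone 929 fibroblasts in DMEM with 10% FBS and 2 mM L-glutamine, plated at 3 × 10^4 cells/well and grown overnight at 37 °C, 5% CO2. Compounds in fresh medium for 24 h, then 2 mM resazurin solution added for 3 h. Absorbance read at 570 and 595 nm; CC50 taken as 50% viability loss versus untreated cells, by probit analysis.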

Leishmania guyanensis = assay: Leishmanicidal activity against extracellular promastigote stage of Leishmania guyanensis 141/93 assessed as reduction of parasite load after 48 hrs by resazurin dye-based fluorometric analysis; type: functional, organism-based; conditions: Leishmania guyanensis, 141/93, 48 h; read-out: IC50; procedure, shortened: as §3
[10] = Selectivity index, ratio of CC50 for mouse NCTC-929 cells to IC50 for extracellular epimastigote stage of Trypanosoma cruzi CL-B5; type: functional
Leishmania braziliensis = assay: Leishmanicidal activity against extracellular promastigote stage of Leishmania braziliensis 2903 assessed as reduction of parasite load after 48 hrs by resazurin dye-based fluorometric analysis; type: functional, organism-based; conditions: Leishmania braziliensis, 2903, 48 h; read-out: IC50; procedure, shortened: as §3
[11] = Cytotoxicity against mouse J774 cells assessed as reduction of cell viability after 24 hrs by resazurin dye-based fluorometric analysis
Procedure, shortened: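 J774 macrophages in RPMI 1640 with 10% heat-inactivated FBS, seeded at 5 × 10^4 cells/well and attached 24 h at 37 °C, 5% CO2. Medium swapped for drug dilutions for 24 h. Then 2.5 mM resazurin stock added for 3 h, fluorescence read at 535 nm excitation / 590 nm emission. Triplicate; CC50 from probit analysis.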

Leishmania infantum [12] = assay: Leishmanicidal activity against extracellular promastigote stage of Leishmania infantum MCAN/ES/96/BCN150 assessed as reduction of parasite load after 48 hrs by resazurin dye-based fluorometric analysis; type: functional, organism-based; conditions: Leishmania infantum, MCAN/ES/96/BCN150, 48 h; read-out: IC50; procedure, shortened: as §3
Trypanosoma cruzi [13] = assay: Trypanocidal activity against bloodstream trypomastigote stage of Trypanosoma cruzi Y infected in BALB/c mouse assessed as reduction of survival rate at 10 mg/kg/day, ip qd administered for 5 days measured daily until day 30 post-infection; type: functional, organism-based; procedure, shortened: as §4
Trypanosoma cruzi [14] = assay: Trypanocidal activity against bloodstream trypomastigote stage of Trypanosoma cruzi Y infected in BALB/c mouse assessed as reduction of parasitemia at 10 mg/kg/day, ip qd administered for 3 days measured on day 8 post-infection by microscopic analysis relative to control; type: functional; design: scale not given: the % may be the effect or the level left; conditions: route intraperitoneal; procedure, shortened: as §4
Leishmania amazonensis [15] = assay: Leishmanicidal activity against intracellular amastigote stage of Leishmania amazonensis MHOM/Br/79/Maria infected in mouse J774 cells assessed as reduction of parasite load after 48 hrs by resazurin dye-based fluorometric analysis; type: functional, organism-based; procedure, shortened: as §1
Trypanosoma cruzi [16] = assay: Trypanocidal activity against intracellular amastigote stage of Trypanosoma cruzi CL-B5 infected in mouse NCTC-929 cells assessed as reduction of parasite load after 7 days by CPRG-based colorimetric analysis
[17] = Selectivity index, ratio of CC50 for mouse J774 cells to IC50 for extracellular promastigote stage of Leishmania infantum MCAN/ES/96/BCN150; type: functional
Leishmania infantum [18] = assay: Antileishmanial activity against promastigote stage of Leishmania infantum assessed as disappearance of kinetoplast DNA at IC50 after 48 hrs by propidium iodide staining-based confocal laser scanning microscopic analysis; type: functional, organism-based
Mus musculus = assay: Toxicity in BALB/c mouse infected with promastigote stage of Leishmania infantum MCAN/ES/96/BCN150 assessed as appearance of hyperactivity with local skin irritation at 5 mg/kg, ip qd administered for 5 days; type: organism-based; design: dose 5 mg/kg, route intraperitoneal; conditions: in vivo, 120 h; procedure, shortened: as §2
Leishmania infantum [19] = assay: Antileishmanial activity against promastigote stage of Leishmania infantum assessed as induction of apoptosis at IC50 after 48 hrs by propidium iodide staining-based confocal laser scanning microscopic analysis; type: functional, organism-based
Leishmania infantum [20] = assay: Binding affinity to beta-tubulin in promastigote stage of Leishmania infantum assessed as structure disorganization at IC50 after 24 to 48 hrs by confocal laser scanning microscopic analysis
[21] = Leishmania infantum, MCAN/ES/96/BCN150, J774, 48 h, read-out: IC50
[22] = Leishmania amazonensis, MHOM/Br/79/Maria, 48 h, read-out: IC50
[23] = Trypanosoma cruzi, CL-B5, 72 h, read-out: IC50
[24] = Leishmania amazonensis, MHOM/Br/79/Maria, J774, 48 h, read-out: IC50
[25] = Trypanosoma cruzi, CL-B5, NCTC-929, 168 h, read-out: IC50

Compound: O=S(=O)(Nc1cccc2cnccc12)c1cccc2ccccc12
- IC50 (Leishmania infantum [1]; [21]): 23 µM
- Ratio CC50/IC50 [2]: >10.4
- Ratio CC50/IC50 [3]: > 16.2
- Activity (Leishmania infantum [4]): inactive
- Activity (Leishmania infantum [5]): inactive
- IC50 (Leishmania amazonensis [6]; [22]): 24.5 µM
- Activity (Trypanosoma cruzi [7]): 60%
- IC50 (Trypanosoma cruzi [8]; [23]): 97.6 µM
- CC50 at 24 h [9]: 187 µM
- IC50 (Leishmania guyanensis): 15.8 µM
- Ratio CC50/IC50 [10]: >1.9
- IC50 (Leishmania braziliensis): 23 µM
- CC50 at 24 h [11]: ≥ 300 µM
- IC50 (Leishmania infantum [12]): 20.3 µM
- Activity (Trypanosoma cruzi [13]): Active
- Activity (Trypanosoma cruzi [14]): 72%
- IC50 (Leishmania amazonensis [15]; [24]): 42.9 µM
- IC50 (Trypanosoma cruzi [16]; [25]): 141 µM

Compound: O=S(=O)(Nc1ccc2ncsc2c1)c1ccccc1
- IC50 (Leishmania infantum [1]; [21]): 39.2 µM
- Ratio CC50/IC50 [2]: >3.1
- Activity (Leishmania infantum [4]): inactive
- Activity (Leishmania infantum [5]; route intraperitoneal): 53.51%
- IC50 (Leishmania amazonensis [6]; [22]): 82.6 µM
- IC50 (Trypanosoma cruzi [8]): Not Active
- IC50 (Leishmania guyanensis): 23.7 µM
- IC50 (Leishmania braziliensis): 30.6 µM
- CC50 at 24 h [11]: ≥ 300 µM
- IC50 (Leishmania infantum [12]): 18.4 µM
- Ratio CC50/IC50 [17]: > 13.9
- IC50 (Leishmania amazonensis [15]; [24]): 77.5 µM
- IC50 (Trypanosoma cruzi [16]; nctc-929): Not Active

Compound: O=S(=O)(Nc1ccc2cn[nH]c2c1)c1ccc(F)cc1
- IC50 (Leishmania infantum [1]; j774): Not Active
- IC50 (Leishmania amazonensis [6]; [22]): 108 µM
- Activity (Trypanosoma cruzi [7]): 44%
- IC50 (Trypanosoma cruzi [8]; [23]): 1.3 µM
- CC50 at 24 h [9]: 223 µM
- IC50 (Leishmania guyanensis): 96.3 µM
- Ratio CC50/IC50 [10]: >196.9
- IC50 (Leishmania braziliensis): 88.8 µM
- CC50 at 24 h [11]: ≥ 300 µM
- IC50 (Leishmania infantum [12]): 94.8 µM
- Activity (Trypanosoma cruzi [13]): inactive
- Activity (Trypanosoma cruzi [14]): -50%
- IC50 (Leishmania amazonensis [15]; j774): Not Active
- IC50 (Trypanosoma cruzi [16]; [25]): 28.5 µM

Compound: O=S(=O)(Nc1ccc2c[nH]nc2c1)c1ccc(Cl)cc1
- IC50 (Leishmania infantum [1]; j774): Not Active
- IC50 (Leishmania amazonensis [6]; [22]): 59.1 µM
- Activity (Trypanosoma cruzi [7]): 14%
- IC50 (Trypanosoma cruzi [8]; [23]): 25.9 µM
- CC50 at 24 h [9]: 211 µM
- IC50 (Leishmania guyanensis): 46.1 µM
- Ratio CC50/IC50 [10]: >9.9
- IC50 (Leishmania braziliensis): 35.6 µM
- CC50 at 24 h [11]: ≥ 300 µM
- IC50 (Leishmania infantum [12]): 43.5 µM
- Activity (Trypanosoma cruzi [13]): inactive
- Activity (Trypanosoma cruzi [14]): -10%
- IC50 (Leishmania amazonensis [15]; j774): Not Active
- IC50 (Trypanosoma cruzi [16]; [25]): 12.3 µM

Compound: CC1CCCN(S(=O)(=O)c2cccc3ccccc23)C1 (centres undefined)
- IC50 (Leishmania infantum [1]; [21]): 7.1 µM
- Activity (Leishmania infantum [18]): Active
- Ratio CC50/IC50 [2]: >10.4
- Activity (Leishmania infantum [4]): inactive
- Activity (Leishmania infantum [5]; route intraperitoneal): 80.17%
- IC50 (Leishmania amazonensis [6]; [22]): 24.6 µM
- IC50 (Trypanosoma cruzi [8]): Not Active
- Activity (Mus musculus): Toxic
- Activity (Leishmania infantum [19]): Active
- IC50 (Leishmania guyanensis): 7.2 µM
- IC50 (Leishmania braziliensis): 9.9 µM
- Activity (Leishmania infantum [20]): Active
- CC50 at 24 h [11]: ≥ 300 µM
- IC50 (Leishmania infantum [12]): 6.7 µM
- Ratio CC50/IC50 [17]: > 38.2
- IC50 (Leishmania amazonensis [15]; [24]): 18 µM
- IC50 (Trypanosoma cruzi [16]; nctc-929): Not Active

Compound: O=[N+]([O-])c1ccc(S(=O)(=O)Nc2cnccn2)cc1
- IC50 (Leishmania infantum [1]; j774): Not Active
- IC50 (Leishmania amazonensis [6]): Not Active
- Activity (Trypanosoma cruzi [7]): 57%
- IC50 (Trypanosoma cruzi [8]; [23]): 76.1 µM
- CC50 at 24 h [9]: 317 µM
- IC50 (Leishmania guyanensis): 84.2 µM
- Ratio CC50/IC50 [10]: >4.7
- IC50 (Leishmania braziliensis): 61.5 µM
- CC50 at 24 h [11]: ≥ 300 µM
- Activity (Trypanosoma cruzi [13]): inactive
- Activity (Trypanosoma cruzi [14]): 14%
- IC50 (Leishmania amazonensis [15]; j774): Not Active
- IC50 (Trypanosoma cruzi [16]; [25]): 224 µM
